PKD1 kinase inh – blocks activity of human protein kinase D1; Q15139; PKD1 kinase fluorescence polarization assay; inhibition, % (concentration not given with the values); 0.056% of 200,000 active; AID 797
Runt-SMMHC FRET – blocks binding of human RUNX1 Runt domain to CBFb-SMMHC. Cerulean-Runt/Venus-CBFb-SMMHC FRET ratio 530/480, 1 h. inhibition, % at 20 µM. 0.74% of 220,000 active;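 active means mean inhibition across duplicate retests at 20 µM reaching about 50%, limit read from the data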;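 further: inhibitors lower the FRET ratio by blocking Runt binding to CBFb-SMMHC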
MEX-5 binding – C. elegans MEX-5 TCR-2 RNA binding activity; Q9XUB2; MEX-5/FITC-TCR2 RNA binding, fluorescence polarization; stronger effect = lower value; activity score (negative = inhibition of binding), % at 10 µM; 0.38% of 300,000 active;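 active means inhibition past about -25% in most replicates, and total fluorescence under double the plate's negative control median, limit read from the data; inconclusive means replicates evenly split on the limit, or fluorescence at least double controls; inactive means too little inhibition in most replicates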
Target sequence (Q9XUB2 whole entry, looked up): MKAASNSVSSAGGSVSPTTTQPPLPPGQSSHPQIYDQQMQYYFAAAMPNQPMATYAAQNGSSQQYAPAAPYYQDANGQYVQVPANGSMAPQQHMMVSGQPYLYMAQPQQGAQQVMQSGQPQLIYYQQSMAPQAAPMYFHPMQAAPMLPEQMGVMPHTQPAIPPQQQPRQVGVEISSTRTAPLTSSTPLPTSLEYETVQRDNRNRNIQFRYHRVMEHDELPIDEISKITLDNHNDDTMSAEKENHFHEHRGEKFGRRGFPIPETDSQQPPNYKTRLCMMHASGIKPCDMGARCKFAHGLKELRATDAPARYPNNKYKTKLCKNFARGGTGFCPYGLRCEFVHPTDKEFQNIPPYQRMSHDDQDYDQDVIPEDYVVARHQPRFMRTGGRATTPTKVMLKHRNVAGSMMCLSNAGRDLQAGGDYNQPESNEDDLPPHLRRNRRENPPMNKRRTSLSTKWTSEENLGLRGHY
RanGTP-Impb inh – inhibitors of RanGTP-importin-beta interaction, primary screen, biochemical, FRET, CFP-Ran, YFP-importin-beta, homogeneous; cell-free CFP-Ran/YFP-importin-beta FRET ratio; inhibition, % (no concentration beside the values); 1.1% of 300,000 active; AID 2216;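 active means more than half of the replicate wells show a fall in the fluorescence ratio signal beyond about 16%, limit read from the data, passing the limit was not always enough; inconclusive means exactly half of the replicate wells pass the set limit; inactive means fewer than half of replicates pass the limit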
Runt-CBFb FRET – Runt domain-CBFb interaction inhibition; 0.46% of 220,000 active; Q01196+Q13951; Cerulean-Runt/Venus-CBFb FRET ratio 530/480, 1 h; inhibition, % at 20 µM;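 active means inhibition over about 50% at 20 µM in the single-dose screen, limit read from the data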
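Assay system: Cerulean-Runt domain / Medium: Tris 50 mM pH 7.5, KCl, K2SO4, 0.01% BSA / Timing: protein complex preformed 1 h, compound exposure 1 h, room temperature, dark / Measured by: FRET, excitation 422 nm, emission at 530 and 480 nm / Evaluation: loss of energy transfer signal / Control set: 5 µM unlabeled CBFb as full-inhibition high control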
EBV gp42 inh – blocks Epstein-Barr virus glycoprotein 42 binding | AID 1085 | Q1HVG2 | inhibition, % (tested at 21.74 µM) | 0.42% of 220,000 active | Fluorescence polarization binding assay, mP read-out
Of the large screens only hits and unclear results are named; the others gave an inactive call. In the library only some 2% were active in any assay of this set; here they are far more common. Unless noted, no stated cut-off is given here; in the data, active means inhibition above about 50%; inactive means the rest.

COC(=O)c1cn(CC(=O)N2C(C)CCCC2C)c2ccccc12 (stereo not drawn)	none
COc1ccc(C2c3ccc4ccccc4c3Oc3ncn(Cc4ccco4)c(=N)c32)cc1OC (stereo not drawn)	none
COc1cccc(=O)c2c(C)oc(C)c12	MEX-5 binding -71 (no result: RanGTP-Impb inh)
Cc1ccc(OCC(O)CN2CCC(Cc3ccccc3)CC2)c(C)c1 (stereo not drawn)	none (no result: PKD1 kinase inh, Runt-SMMHC FRET, Runt-CBFb FRET, EBV gp42 inh)
CN1CCc2c(sc3nc(NCCO)n(-c4cccc(Cl)c4)c(=O)c23)C1	RanGTP-Impb inh 92.2 (no result: PKD1 kinase inh, Runt-SMMHC FRET, Runt-CBFb FRET, EBV gp42 inh)
CC(NCC(O)COCCC12CC3CC(CC(C3)C1)C2)c1ccccc1 (stereo not drawn)	none
O=C1C=C(O)c2cccc(O)c2C1=O	none (no result: PKD1 kinase inh, MEX-5 binding, RanGTP-Impb inh)
CC1CC(=O)c2c(cc3c(-c4c(O)cc(O)c5c(O)c6c(cc45)OC(C)CC6=O)c(O)cc(O)c3c2O)O1 (stereo not drawn)	MEX-5 binding -35
CN1CCc2c(sc3c2c(=O)n(-c2cccc(Cl)c2)c2nncn32)C1	none (no result: Runt-SMMHC FRET, Runt-CBFb FRET, EBV gp42 inh)
O=C(O)c1cc(S(=O)(=O)NC(CO)C(O)c2ccc([N+](=O)[O-])cc2)ccc1Br (stereo not drawn)	none (no result: PKD1 kinase inh, Runt-SMMHC FRET, Runt-CBFb FRET, EBV gp42 inh)
N#CC(c1nc2ccccc2nc1N1CCCC1)S(=O)(=O)c1ccccc1 (stereo not drawn)	EBV gp42 inh 102
CN(C)Cc1c(O)c(Cl)cc2c3c(c(=O)oc12)CCCC3	Runt-SMMHC FRET 59, RanGTP-Impb inh 43, Runt-CBFb FRET 88
CCCCn1nc(C(=O)Oc2ccc3c(C)cc(=O)oc3c2)c2ccccc2c1=O	Runt-SMMHC FRET 58
O=C1c2cccc3cccc(c23)C(=O)N1/N=C/c1ccc(O)cc1O	none
Cc1ccc(C2C(C(=O)c3ccco3)=C(O)C(=O)N2c2nnc(C)s2)cc1 (stereo not drawn)	EBV gp42 inh 76.9
O=C(CNS(=O)(=O)c1ccccc1)Nc1cccc([N+](=O)[O-])c1	none
O=c1[nH][nH]c2ccccc2c1=O	none (no result: PKD1 kinase inh)
CSCC[C@H](N)C(=O)N1CCC(C(=O)N[C@H](C)C(=O)NC(C)c2ccccc2)CC1 (stereo partly drawn)	RanGTP-Impb inh inconclusive (no result: PKD1 kinase inh, Runt-SMMHC FRET, Runt-CBFb FRET, EBV gp42 inh)
C=CCn1c(Cc2nc3ccccc3[nH]2)n[nH]c1=S	MEX-5 binding -51, RanGTP-Impb inh inconclusive
CCOc1ccc(C2N(c3ccc(OC)cc3)C(=O)C3CCCN32)cc1OC (stereo not drawn)	none
CCC/C(=N\NC(=O)c1ccco1)c1ccc(Cl)s1	none (no result: PKD1 kinase inh, Runt-SMMHC FRET, Runt-CBFb FRET, EBV gp42 inh)
O=c1c(/C=C(\O)c2ccc(F)cc2)nc2ccccc2n1-c1ccccc1	MEX-5 binding inconclusive, RanGTP-Impb inh 77.0
Cc1cccc(S(=O)(=O)C(C#N)c2nc3ccccc3nc2N2CCCC2)c1 (stereo not drawn)	EBV gp42 inh 92
COC(CNC(=O)c1ccc(Cn2c(=S)[nH]c3cc4c(cc3c2=O)OCO4)cc1)OC	RanGTP-Impb inh 125.2
CCN(CC)C(=O)c1ccc(-c2nnc(OC)c3ccccc23)cc1	none (no result: PKD1 kinase inh)
Oc1ccc(C2C[C@H]3CC[C@@H]2C3)cc1O (stereo partly drawn)	MEX-5 binding -65.1 (no result: PKD1 kinase inh, Runt-SMMHC FRET, Runt-CBFb FRET, EBV gp42 inh)
CN(C)c1cccc(C(=O)N/N=C/c2ccsc2)c1	none
CSc1nc2ccc(NC(=O)NC(=O)c3c(F)cccc3F)cc2s1	none (no result: PKD1 kinase inh)
CCOCCCNC(=O)c1cc(Nc2ccc(OC)cc2OC)nc2ccccc12	none (no result: PKD1 kinase inh, Runt-SMMHC FRET, Runt-CBFb FRET, EBV gp42 inh)
CC(=O)Nc1cc2c(ccc3ccccc32)oc1=O	RanGTP-Impb inh inconclusive
CC(=O)Nc1ccc2c3c(cccc13)C(=O)N(c1ccccc1)C2=O	Runt-SMMHC FRET 87, RanGTP-Impb inh 73
COc1cc(/C=C(/C#N)c2nc3ccccc3[nH]2)ccc1OC(=O)c1ccco1	RanGTP-Impb inh 28
Cc1ccc(-n2c(C)nnc2SCC(=O)NNC(=O)c2ccco2)cc1	none
CCn1nc(NC(=O)Cc2ccc(OC)cc2)c2cc3cc(C)ccc3nc21	RanGTP-Impb inh 19 (no result: PKD1 kinase inh)
C=CCn1c(Cc2cccc3ccccc23)n[nH]c1=S	none
COc1cccc(C(=O)NC2CCNCC2)c1	none (no result: PKD1 kinase inh, Runt-SMMHC FRET, Runt-CBFb FRET, EBV gp42 inh)
CC(=O)c1cc2c(ccc3ccccc32)oc1=O	RanGTP-Impb inh 116.2 (no result: PKD1 kinase inh, Runt-SMMHC FRET, Runt-CBFb FRET, EBV gp42 inh)
O=C(CCN1CCC(c2ccc(Cl)s2)=N1)c1ccc(Cl)s1	RanGTP-Impb inh 16.4 (no result: PKD1 kinase inh)
CNCc1ccccc1Sc1ccc(O)c(O)c1	MEX-5 binding -53.6
COC(=O)C(Cc1ccccc1)NC(=O)CCNC(=O)c1ccco1 (stereo not drawn)	none (no result: PKD1 kinase inh, Runt-SMMHC FRET, Runt-CBFb FRET, EBV gp42 inh)
COc1ccc(C2c3ccc(O)cc3Oc3ncn(Cc4ccco4)c(=N)c32)cc1OC (stereo not drawn)	MEX-5 binding -29 (no result: PKD1 kinase inh)
CCOc1ccccc1NC(=O)c1cc2ccccc2oc1=O	none (no result: PKD1 kinase inh, Runt-SMMHC FRET, Runt-CBFb FRET, EBV gp42 inh)
O=c1[nH]c2ccccc2nc1-c1cccs1	Runt-SMMHC FRET 168.8, Runt-CBFb FRET 91.4 (no result: EBV gp42 inh)
CC(=O)Nc1ccc(OCCC[n+]2ccccc2)cc1	RanGTP-Impb inh 16.6
CC1=CC(=O)c2c(O)ccc(O)c2C1=O	EBV gp42 inh 116.3 (no result: MEX-5 binding, RanGTP-Impb inh)
CC(C)CN(C(=O)COC(=O)c1c(Cl)ccc(Cl)c1Cl)C1CCS(=O)(=O)C1 (stereo not drawn)	none
CN(C)C(=O)c1ccc(N/C=C(\C=O)c2nc3ccccc3o2)cc1	none
O=C(O)/C=C/c1coc2ccccc2c1=O	RanGTP-Impb inh 35
Cn1c(=O)c(/C=C/c2ccc(F)cc2)nc2ccccc21	RanGTP-Impb inh 52.9 (no result: MEX-5 binding)

Compound activity: PubChem, several laboratories
